Source: ChEMBL document CHEMBL4808178 (J Med Chem, 2021)
Active and inactive are the calls of the source. No cut-off for these calls is given here.

Tests used:
[1] = biological target: Dual specificity protein kinase CLK2 (Homo sapiens, UniProt P49760); assay: Inhibition of CLK2 (unknown origin) assessed as residual activity at 1 uM relative to control
In short: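 Single-concentration screen at 1 μmol/L against a panel of 208 kinases, run as a commercial service; activity expressed relative to control.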

[2] = biological target: T1, Tyrosine-protein kinase ZAP-70 (Homo sapiens) (UniProt P43403); assay: Inhibition of ZAP70 (unknown origin) assessed as residual activity at 1 uM relative to control
T1 sequence (whole entry): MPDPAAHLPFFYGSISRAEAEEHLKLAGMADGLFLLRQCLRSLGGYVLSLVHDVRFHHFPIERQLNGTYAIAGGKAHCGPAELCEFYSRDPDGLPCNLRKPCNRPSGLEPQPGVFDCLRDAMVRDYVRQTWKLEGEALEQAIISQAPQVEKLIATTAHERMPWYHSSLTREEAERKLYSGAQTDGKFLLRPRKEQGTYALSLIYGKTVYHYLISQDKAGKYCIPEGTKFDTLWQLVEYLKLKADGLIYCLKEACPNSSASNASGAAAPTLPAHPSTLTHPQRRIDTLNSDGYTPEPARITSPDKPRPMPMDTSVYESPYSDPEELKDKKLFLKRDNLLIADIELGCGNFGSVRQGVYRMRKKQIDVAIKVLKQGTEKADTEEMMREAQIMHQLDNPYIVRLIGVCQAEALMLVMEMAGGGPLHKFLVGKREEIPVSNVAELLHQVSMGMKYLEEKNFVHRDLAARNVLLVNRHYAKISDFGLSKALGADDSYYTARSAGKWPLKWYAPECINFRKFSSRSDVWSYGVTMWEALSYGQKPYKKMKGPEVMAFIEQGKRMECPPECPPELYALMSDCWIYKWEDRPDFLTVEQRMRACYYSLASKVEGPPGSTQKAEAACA
In short: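 Commercial profiling service against a 208-kinase panel; single concentration 1 μmol/L; residual kinase activity expressed relative to control.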

PC-3 = assay: Cytotoxicity against human PC3 cells assessed as reduction in cell viability incubated for 72 hrs by MTT assay; type: functional, cell-based; conditions: PC-3, 72 h
In short: (§1)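 About 5 × 10³ cells/well, seeded overnight at 37 °C, 5% CO₂, in DMEM or RPMI-1640 with 10% FBS and antibiotics. DMSO-dissolved compounds diluted in medium, exposure 72 h.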

MCF7 = assay: Cytotoxicity against human MCF7 cells assessed as reduction in cell viability incubated for 72 hrs by MTT assay; type: functional, cell-based; conditions: MCF7, 72 h; in short: as §1
[3] = biological target: T2, Aldehyde dehydrogenase 1A1 (Homo sapiens) (UniProt P00352); assay: Inhibition of ALDH1A1 in human HCT116 cells assessed as reduction in mRNA transcriptional level at 20 uM after 24 hrs by RT-qPCR analysis; type: cell-based; conditions: HCT-116
T2 sequence (whole entry): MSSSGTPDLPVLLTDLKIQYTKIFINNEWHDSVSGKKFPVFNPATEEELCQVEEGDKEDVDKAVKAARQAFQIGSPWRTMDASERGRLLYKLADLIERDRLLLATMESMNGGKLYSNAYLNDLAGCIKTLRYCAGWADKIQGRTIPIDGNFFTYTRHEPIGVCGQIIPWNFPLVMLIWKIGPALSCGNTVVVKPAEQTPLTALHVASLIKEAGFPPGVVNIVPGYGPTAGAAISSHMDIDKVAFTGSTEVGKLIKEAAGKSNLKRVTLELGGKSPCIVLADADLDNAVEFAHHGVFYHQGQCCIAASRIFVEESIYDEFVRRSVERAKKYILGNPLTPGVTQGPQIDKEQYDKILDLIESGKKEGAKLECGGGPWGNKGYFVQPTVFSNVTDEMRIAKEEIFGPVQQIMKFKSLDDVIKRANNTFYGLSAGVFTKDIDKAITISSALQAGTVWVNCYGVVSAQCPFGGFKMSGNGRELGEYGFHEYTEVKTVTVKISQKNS
In short: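 HCT-116 cells treated 24 h; total RNA by TRIZOL, one-step RT-qPCR: 55 °C 10 min, 95 °C 1 min, then 39 cycles of 95 °C 10 s and 60 °C 30 s, with melting-curve and no-template controls. β-Actin as internal standard; relative expression by 2^−ΔΔCt, mean ± SD (n = 3).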

HCT-116 [4] = assay: Inhibition of cell stemness in human HCT116 cells assessed as reduction in number of tumor spheres at 5 uM after 10 days by microscopic analysis; type: functional, cell-based; conditions: time 10.0 day
In short: (§2)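 Sorted ALDH⁺ HCT-116 cells, 800/well, in serum-free DMEM with B27 (1:50), EGF 20 ng/mL, β-FGF 10 ng/mL; co-incubated with compound (5 μM) or DMSO vehicle for 10 days; sphere number, diameter and morphology scored from microscopy images; mean ± SD, n = 3.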

HCT-116 [5] = assay: Inhibition of cell stemness in human HCT116 cells assessed as reduction in size of tumor spheres at 5 uM after 10 days by microscopic analysis; type: functional, cell-based; conditions: time 10.0 day; in short: as §2
HCT-116 [6] = assay: Effect on Wnt/beta-Catenin signaling in human HCT116 cells assessed as downregulation of beta-catenin protein level at 5 to 20 uM after 24 hrs by Western blotting analysis; type: functional, cell-based; conditions: dose 5-20 µM
In short: (§3)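 HCT-116 cells at 2 × 10⁵ cells/mL in DMEM/10% FBS, grown 12 h at 37 °C, then treated 24 h (vehicle DMSO). Lysates quantified by BCA, run on 10% SDS-PAGE, PVDF transfer, blocked in 5% milk/TBST, primary antibodies 4 °C overnight, HRP secondary 2 h, chemiluminescent detection; normalized to β-actin, n = 3.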

HCT-116 [7] = assay: Induction of apoptosis in human HCT116 cells assessed as early apoptotic cells at 20 uM after 24 hrs by annexin V-FITC/propidium iodide staining based flow cytometry (reference value: 1%); type: functional
HCT-116 [8] = assay: Induction of apoptosis in human HCT116 cells assessed as reduction in Bcl2 protein expression at 20 uM incubated for 24 hrs by Western blot analysis; type: functional, cell-based; in short: as §3
HCT-116 [9] = assay: Induction of apoptosis in human HCT116 cells assessed as down regulation of pro-caspase 3 level at 20 uM incubated for 24 hrs by Western blot analysis; type: functional, cell-based; in short: as §3
HCT-116 [10] = assay: Induction of apoptosis in human HCT116 cells assessed as upregulation of cleaved caspase 3 level at 20 uM incubated for 24 hrs by Western blot analysis; type: functional, cell-based; in short: as §3
[11] = Tmax in Sprague-Dawley rat at 25 mg/kg, po measured up to 48 hrs by LC-MS/MS analysis; type: ADME, organism-based; conditions: in vivo
In short: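 Overnight-fasted male SD rats (250−270 g, n = 3/group), single oral 25 mg/kg in 5% CMC-Na (reference sodium salt in phosphate buffer); plasma at 0.25–48 h (12 timepoints), stored −40 °C; LC−MS/MS with internal-standard calibration 3–3000 ng/mL; parameters fitted by model.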

[12] = Half life in Sprague-Dawley rat at 25 mg/kg, po measured up to 48 hrs by LC-MS/MS analysis; type: ADME, organism-based; conditions: in vivo
In short: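 Overnight-fasted male SD rats (about 250−270 g), three per group, single oral 25 mg/kg; test compound suspended in 5% CMC-Na, control as sodium salt in phosphate buffer. Blood sampled 0.25–48 h, plasma by centrifugation, stored −40 °C, quantified by LC−MS/MS against plasma standard curve (3–3000 ng/mL) with internal standard; model-fitted PK parameters.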

Sequence of Dual specificity protein kinase CLK2 (P49760 whole entry, looked up): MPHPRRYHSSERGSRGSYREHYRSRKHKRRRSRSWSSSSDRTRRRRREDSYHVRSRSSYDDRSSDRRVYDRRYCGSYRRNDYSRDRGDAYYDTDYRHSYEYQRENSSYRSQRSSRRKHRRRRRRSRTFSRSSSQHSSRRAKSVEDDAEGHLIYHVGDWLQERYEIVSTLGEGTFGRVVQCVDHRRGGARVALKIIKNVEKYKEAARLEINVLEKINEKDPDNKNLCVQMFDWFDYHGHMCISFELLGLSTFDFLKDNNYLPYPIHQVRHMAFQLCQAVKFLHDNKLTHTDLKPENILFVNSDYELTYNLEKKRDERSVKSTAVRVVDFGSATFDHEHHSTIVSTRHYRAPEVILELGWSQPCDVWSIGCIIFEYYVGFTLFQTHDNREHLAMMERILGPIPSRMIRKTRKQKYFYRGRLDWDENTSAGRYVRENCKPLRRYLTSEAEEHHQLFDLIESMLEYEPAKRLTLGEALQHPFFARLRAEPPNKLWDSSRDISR

O=C(NCCO)c1ccc2c(c1)nc(Nc1cccc(Cl)c1)c1ccncc12
Activity [1]: 22.1%
Activity [2]: 26%
IC50 (PC-3): 4.53 µM
IC50 (MCF7): 7.5 µM
inhibition [3]: Active
inhibition (HCT-116 [4]): Active
inhibition (HCT-116 [5]): Active
Activity (HCT-116 [6]): Active
Activity (HCT-116 [7]): 22.5%
Activity (HCT-116 [8]): Active
Activity (HCT-116 [9]): Active
Activity (HCT-116 [10]): Active
Tmax [11]: 2.33 h
half-life [12]: 6.67 h
